The values below come from ChEMBL document CHEMBL5046223, “AZD5438-PROTAC: A selective CDK2 degrader that protects against cisplatin- and noise-induced hearing loss” (Eur J Med Chem, 2021).

Assay [1] concerns the target von Hippel-Lindau E3 ligase/Cyclin-dependent kinase 2 (Mus musculus). Briefly: Protac activity at CDK2/VHL E3 ligase in mouse HEI-OC1 cells assessed as induction of CDK2 protein degradation measured after 24 hrs by Western blot analysis.
Assay [2] is filed under the species Danio rerio. In words: Protection of kainic acid-induced ototoxicity in 5 days post fertilization zebrafish assessed as protection neuromast hair cells at 5 to 100 nM measured after 24 hrs by fluorescence microscopy. The settings on record: dose 5-100 nM, time 5.0 day.
The species entered for assay [3] is Danio rerio. Briefly: Protection of cisplatin-induced ototoxicity in 5 days post fertilization zebrafish assessed as protection neuromast hair cells at 0.001 to 1 nM measured after 24 hrs by fluorescence microscopy. It counts as functional, organism-based. The conditions noted are these: dose upper 1.0 µM, time 5.0 day, in the assay text read “0.001 to 1 µM” for “0.001 to 1 nM”. Summed up: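 Zebrafish larvae at 4 dpf pre-exposed 24 h to 0.1 nM–1 μM in E3, then co-incubated 6 h with compound plus cisplatin 400 μM. After 1 h recovery, fish were fixed in 4% PFA and immunostained for otoferlin. Hair cells in otic, middle and opercular neuromasts were counted manually under a 40x fluorescence objective, 6–8 fish per experiment; mean ± SEM.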

Assay [4] concerns the target von Hippel-Lindau disease tumor suppressor/CDK2 (Danio rerio) (UniProt Q7ZWB1+Q68EH9). Briefly: PROTAC activity at CDK2/VHL E3 ligase in 5 days post fertilization zebrafish assessed as decrease in CDK2 abundance measured after 24 hrs by immunoblot analysis. The conditions noted are these: dose 1.0 µM. Summed up:
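TuAB zebrafish larvae at 4 dpf, kept in E3 medium (pH 7.2) at 28.5°C, exposed 24 h to 0.1 nM–1 μM in E3 (controls 0.1% DMSO). Fish were collected before any ototoxin. Lysates were run at 20–30 μg protein per lane, probed with anti-CDK2 (1:500) against β-actin, and CDK2 bands quantified from three independent experiments.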

Assay [5] relates to Protein cereblon/Cyclin-dependent kinase 2 (Mus musculus). In words: Protac activity at CDK2/CRBN E3 ligase in mouse HEI-OC1 cells assessed as induction of CDK2 protein degradation at 100 nM measured after 24 hrs by Western blot analysis. In general terms: A western blot detects proteins with antibodies after separation by electrophoresis.

As usually defined, the DC50 is the concentration at which degradation of the target reaches its halfway point.

The source made the active and inactive calls. The rule behind the calls is not given here.

For the compound `Cc1ncsc1-c1ccc(CNC(=O)[C@@H]2C[C@@H](O)CN2C(=O)[C@@H](NC(=O)COCCn2cc(CCCS(=O)(=O)c3ccc(Nc4nccc(-c5cnc(C)n5C(C)C)n4)cc3)nn2)C(C)(C)C)cc1`, the DC50 in assay [1] is 100 nM. The outcome (in the assay listed under Danio rerio [2]; in the assay filed under Danio rerio [3]; in assay [4]) was Active.
Take `Cc1ncc(-c2ccnc(Nc3ccc(S(=O)(=O)CCCc4cn(CCOCCOCCOCCNc5cccc6c5C(=O)N(C5CCC(=O)NC5=O)C6=O)nn4)cc3)n2)n1C(C)C` (stereo unspecified): in assay [5], the outcome was inactive.
`O=C1CCC(N2C(=O)c3cccc(NCCOCCOCCOCCn4cc(CO[C@H]5CC[C@H](NC(=O)c6n[nH]cc6NC(=O)c6c(F)cccc6F)CC5)nn4)c3C2=O)C(=O)N1` (stereo partly specified): the result in assay [5] was inactive.
